Test results from ChEMBL document CHEMBL2046344, “Natural products as a gold mine for selective matrix metalloproteinases inhibitors” (Bioorg Med Chem, 2012).
Calls of active or inactive are those of the source. No cut-off for these calls is given here.

Legend:
[1] = biological target: T1, 72 kDa type IV collagenase (Homo sapiens, UniProt P08253); experiment: Inhibition of human recombinant MMP2 catalytic domain at 10 uM incubated for 20 mins by fluorimetric assay
Method in brief: (§1)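 Diluted recombinant MMP enzyme pre-incubated 20 min at room temperature with varied inhibitor concentrations in 50 mM Tris–HCl, 150 mM NaCl, 5 mM CaCl2, 0.05% Brij-35, pH 7.5; total assay volume 100 µl.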
Target sequence in this assay (P08253 110-660 limits assumed): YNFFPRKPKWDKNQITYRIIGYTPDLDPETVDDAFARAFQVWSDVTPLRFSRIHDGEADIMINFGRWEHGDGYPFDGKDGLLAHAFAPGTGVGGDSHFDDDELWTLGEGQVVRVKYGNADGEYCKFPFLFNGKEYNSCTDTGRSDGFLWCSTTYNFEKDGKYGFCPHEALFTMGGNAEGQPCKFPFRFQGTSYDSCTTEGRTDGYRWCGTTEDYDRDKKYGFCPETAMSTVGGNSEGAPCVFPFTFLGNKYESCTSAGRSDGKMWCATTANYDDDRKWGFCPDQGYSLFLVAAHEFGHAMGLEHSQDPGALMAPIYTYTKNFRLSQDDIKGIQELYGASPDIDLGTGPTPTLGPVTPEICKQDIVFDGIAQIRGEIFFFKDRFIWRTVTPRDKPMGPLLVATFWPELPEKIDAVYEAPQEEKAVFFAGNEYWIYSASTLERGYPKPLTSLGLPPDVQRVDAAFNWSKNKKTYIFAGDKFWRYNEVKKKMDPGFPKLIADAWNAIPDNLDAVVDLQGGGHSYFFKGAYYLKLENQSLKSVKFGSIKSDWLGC

[2] = biological target: T1, 72 kDa type IV collagenase; experiment: Inhibition of human recombinant MMP2 catalytic domain incubated for 20 mins by fluorimetric assay; method in brief: as §1
Target sequence in this assay (P08253 whole entry, the tested form may be a part): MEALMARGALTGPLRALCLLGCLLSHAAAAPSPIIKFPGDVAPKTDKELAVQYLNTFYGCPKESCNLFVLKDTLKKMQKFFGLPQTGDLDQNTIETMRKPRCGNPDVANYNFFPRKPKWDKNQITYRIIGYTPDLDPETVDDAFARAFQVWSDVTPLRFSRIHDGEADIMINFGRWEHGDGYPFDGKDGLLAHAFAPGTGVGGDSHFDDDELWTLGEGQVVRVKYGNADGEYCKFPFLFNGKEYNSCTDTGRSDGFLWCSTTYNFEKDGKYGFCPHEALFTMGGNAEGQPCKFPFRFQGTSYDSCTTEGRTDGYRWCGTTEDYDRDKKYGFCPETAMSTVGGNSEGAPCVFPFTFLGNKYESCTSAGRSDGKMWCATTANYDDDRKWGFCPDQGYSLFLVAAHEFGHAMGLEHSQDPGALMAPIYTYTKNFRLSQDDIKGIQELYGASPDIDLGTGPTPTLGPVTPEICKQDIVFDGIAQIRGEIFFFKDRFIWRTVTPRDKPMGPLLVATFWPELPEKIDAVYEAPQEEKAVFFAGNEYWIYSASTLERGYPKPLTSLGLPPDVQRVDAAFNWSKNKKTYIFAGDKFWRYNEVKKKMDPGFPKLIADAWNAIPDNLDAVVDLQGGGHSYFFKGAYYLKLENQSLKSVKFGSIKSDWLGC

[3] = biological target: T2, Matrix metalloproteinase-9 (Homo sapiens, UniProt P14780); experiment: Inhibition of human recombinant MMP9 catalytic domain at 10 uM incubated for 20 mins by fluorimetric assay; method in brief: as §1
[4] = biological target: T3, Stromelysin-1 (Homo sapiens, UniProt P08254); experiment: Inhibition of human recombinant MMP3 catalytic domain at 10 uM incubated for 20 mins by fluorimetric assay; method in brief: as §1
[5] = biological target: T3, Stromelysin-1; experiment: Inhibition of human recombinant MMP3 catalytic domain incubated for 20 mins by fluorimetric assay; method in brief: as §1
[6] = biological target: T2, Matrix metalloproteinase-9; experiment: Inhibition of human recombinant MMP9 catalytic domain incubated for 20 mins by fluorimetric assay; method in brief: as §1
[7] = biological target: T4, Collagenase 3 (Homo sapiens, UniProt P45452); experiment: Inhibition of human recombinant MMP13 catalytic domain incubated for 20 mins by fluorimetric assay; method in brief: as §1
[8] = biological target: T4, Collagenase 3; experiment: Inhibition of human recombinant MMP13 catalytic domain at 10 uM incubated for 20 mins by fluorimetric assay; method in brief: as §1
[9] = biological target: T5, Interstitial collagenase (Homo sapiens, UniProt P03956); experiment: Inhibition of human recombinant MMP1 catalytic domain incubated for 20 mins by fluorimetric assay; method in brief: as §1
T5 sequence (P03956 whole entry): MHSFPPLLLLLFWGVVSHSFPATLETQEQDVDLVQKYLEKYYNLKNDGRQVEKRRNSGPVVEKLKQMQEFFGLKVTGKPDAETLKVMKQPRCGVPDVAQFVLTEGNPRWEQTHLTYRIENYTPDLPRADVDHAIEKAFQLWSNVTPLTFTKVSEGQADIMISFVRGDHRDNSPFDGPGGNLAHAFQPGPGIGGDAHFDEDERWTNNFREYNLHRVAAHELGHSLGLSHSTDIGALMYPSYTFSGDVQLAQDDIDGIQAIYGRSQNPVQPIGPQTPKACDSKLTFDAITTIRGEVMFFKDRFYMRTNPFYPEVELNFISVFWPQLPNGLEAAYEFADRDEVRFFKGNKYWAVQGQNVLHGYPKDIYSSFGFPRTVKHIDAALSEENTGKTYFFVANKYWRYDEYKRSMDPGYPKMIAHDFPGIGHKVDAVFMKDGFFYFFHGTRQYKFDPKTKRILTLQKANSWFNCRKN

[10] = biological target: T6, Interstitial collagenase (Homo sapiens) (UniProt P03956); experiment: Inhibition of human recombinant MMP1 catalytic domain at 10 uM incubated for 20 mins by fluorimetric assay; method in brief: as §1
T6 sequence (whole entry): T5 sequence (P03956 whole entry)

[11] = biological target: T7, Macrophage metalloelastase (Homo sapiens, UniProt P39900); experiment: Inhibition of human recombinant MMP12 catalytic domain incubated for 20 mins by fluorimetric assay; method in brief: as §1
[12] = biological target: T7, Macrophage metalloelastase; experiment: Inhibition of human recombinant MMP12 catalytic domain at 10 uM incubated for 20 mins by fluorimetric assay; method in brief: as §1
[13] = tested on: MDA-MB-231; experiment: Inhibition of active MMP9 protein expression in human MDA-MB-231 cells at 50 uM incubated for 24 hrs by Western blot; assay type: functional, cell-based
Method in brief: (§2)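 MDA-MB-231 cells co-incubated with 20 ng/ml TPA and test compound at 50 µM for 24 h, then lysed. Lysates centrifuged 10000g, 10 min, 4 °C, run on 10% SDS–PAGE, transferred to PVDF, blocked overnight at 4 °C in TBST with 5% skim milk. Probed with anti-MMP-2 and anti-MMP-9 antibodies; GAPDH as loading control.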

[14] = tested on: MDA-MB-231; experiment: Inhibition of cell migration of human MDA-MB-231 cells at 10 uM incubated for 48 hrs by wound healing assay; assay type: functional, cell-based
Method in brief: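 MDA-MB-231 monolayer grown overnight to confluence and scratched with a pipette tip. Debris washed off with L15 medium, then cells kept in serum-free L15 with compound (1 and 10 µM) for 48 h. Migration into the wound photographed by phase-contrast microscopy at 0, 24 and 48 h.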

[15] = tested on: MDA-MB-231; experiment: Effect on cell proliferation of human MDA-MB-231 cells at 50 uM incubated for 24 hrs; assay type: functional, cell-based
[16] = tested on: MDA-MB-231; experiment: Inhibition of MMP2 protein expression in human MDA-MB-231 cells at 50 uM incubated for 24 hrs by Western blot; assay type: functional, cell-based; method in brief: as §2
[17] = tested on: MDA-MB-231; experiment: Inhibition of pro-MMP9 protein expression in human MDA-MB-231 cells at 50 uM incubated for 24 hrs by Western blot; assay type: functional, cell-based; method in brief: as §2

T3 sequence (P08254 whole entry, the tested form may be a part): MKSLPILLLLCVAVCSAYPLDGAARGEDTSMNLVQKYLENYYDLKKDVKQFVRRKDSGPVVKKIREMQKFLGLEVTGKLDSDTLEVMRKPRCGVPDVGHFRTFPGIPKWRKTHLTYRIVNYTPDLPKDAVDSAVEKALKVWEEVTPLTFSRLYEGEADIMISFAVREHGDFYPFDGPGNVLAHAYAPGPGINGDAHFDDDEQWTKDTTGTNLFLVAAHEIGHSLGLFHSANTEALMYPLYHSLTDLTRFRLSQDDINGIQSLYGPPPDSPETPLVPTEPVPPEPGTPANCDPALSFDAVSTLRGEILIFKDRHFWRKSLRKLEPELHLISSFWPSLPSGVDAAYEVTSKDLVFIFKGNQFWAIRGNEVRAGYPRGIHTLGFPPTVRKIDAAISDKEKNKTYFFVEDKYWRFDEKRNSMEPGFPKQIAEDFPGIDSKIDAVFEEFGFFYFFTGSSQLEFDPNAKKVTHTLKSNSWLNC
T7 sequence (P39900 whole entry, the tested form may be a part): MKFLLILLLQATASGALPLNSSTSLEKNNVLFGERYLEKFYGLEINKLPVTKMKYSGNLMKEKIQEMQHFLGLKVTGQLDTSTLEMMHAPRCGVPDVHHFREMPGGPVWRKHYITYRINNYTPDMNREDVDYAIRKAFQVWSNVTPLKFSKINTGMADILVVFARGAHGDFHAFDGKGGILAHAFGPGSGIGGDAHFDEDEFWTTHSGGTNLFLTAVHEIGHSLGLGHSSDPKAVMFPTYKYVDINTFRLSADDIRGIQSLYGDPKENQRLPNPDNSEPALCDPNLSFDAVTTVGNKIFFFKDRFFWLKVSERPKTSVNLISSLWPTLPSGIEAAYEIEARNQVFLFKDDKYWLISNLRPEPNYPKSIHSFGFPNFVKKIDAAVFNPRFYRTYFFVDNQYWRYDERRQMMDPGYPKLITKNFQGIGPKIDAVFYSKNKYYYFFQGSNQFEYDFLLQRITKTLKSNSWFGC
T2 sequence (P14780 whole entry, the tested form may be a part): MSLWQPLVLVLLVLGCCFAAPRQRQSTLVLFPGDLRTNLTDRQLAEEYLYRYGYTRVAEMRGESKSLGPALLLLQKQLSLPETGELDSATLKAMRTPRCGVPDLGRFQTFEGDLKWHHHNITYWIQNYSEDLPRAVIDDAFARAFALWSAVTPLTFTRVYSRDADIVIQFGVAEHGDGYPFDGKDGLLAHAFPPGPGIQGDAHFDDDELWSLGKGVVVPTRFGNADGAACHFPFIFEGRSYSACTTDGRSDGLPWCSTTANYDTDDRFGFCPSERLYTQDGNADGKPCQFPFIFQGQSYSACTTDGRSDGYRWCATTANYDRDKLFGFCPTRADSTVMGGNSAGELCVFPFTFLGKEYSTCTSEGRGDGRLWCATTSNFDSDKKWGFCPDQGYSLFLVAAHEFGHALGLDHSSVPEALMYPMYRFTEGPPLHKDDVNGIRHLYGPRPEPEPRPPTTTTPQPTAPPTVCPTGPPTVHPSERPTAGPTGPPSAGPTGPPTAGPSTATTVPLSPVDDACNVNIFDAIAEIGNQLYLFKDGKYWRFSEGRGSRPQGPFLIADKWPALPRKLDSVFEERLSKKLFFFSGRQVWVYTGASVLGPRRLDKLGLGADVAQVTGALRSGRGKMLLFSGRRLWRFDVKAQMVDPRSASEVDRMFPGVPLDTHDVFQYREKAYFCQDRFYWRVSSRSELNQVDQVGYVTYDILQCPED

Row | Structure (SMILES) | inhibition [1] | IC50 [2] | inhibition [3] | inhibition [4] | IC50 [5] | IC50 [6] | IC50 [7] | inhibition [8] | IC50 [9] | inhibition [10] | IC50 [11] | inhibition [12] | inhibition [13] | inhibition [14] | inhibition [15] | inhibition [16] | inhibition [17]
1 | O=C(c1c(O)cc(O)cc1O)C1c2c(cc(O)c3c2O[C@H](c2ccc(O)cc2)[C@@H](O)C3)OC1c1ccc(O)cc1 (some centres not stated) [DIHYDRODAPHNODORIN B] | > 30% | 14.1 µM | > 30% | > 30% | 25.6 µM | 10.2 µM | 43.5 µM | > 30% |  |  |  |  |  |  |  |  | 
2 | CC(C)CC(=O)OC(C(=O)O)C(C)C (configuration not stated) | > 30% | 23.3 µM | > 30% | > 30% | 38.2 µM | 14.3 µM | 42.5 µM | > 30% | 10.6 µM | > 30% |  |  |  |  |  |  | 
3 | O=C1c2c(O)cc(O)cc2O[C@]2(c3ccc(O)cc3)Oc3cc(O)c4c(c3[C@@]12O)O[C@H](c1ccc(O)cc1)CC4 [DAPHNODORIN F] | > 30% | 23.3 µM | > 30% | > 30% | 22.3 µM | 21.2 µM | 13.2 µM | > 30% |  |  |  |  |  |  |  |  | 
4 | Oc1cc(O)cc(/C=C/c2ccc(O)cc2O)c1 [OXYRESVERATROL] | > 30% | 27.6 µM |  |  |  |  |  |  |  |  |  |  |  |  |  |  | 
5 | C[C@]12CCC[C@@](C)(C(=O)O)[C@@H]1CCC1=CC(=O)CC[C@@H]12 | > 30% | 33.3 µM |  |  |  |  |  |  |  |  |  |  |  |  |  |  | 
6 | CNC(=O)C(CCc1ccccc1)NC(=O)C(CC(=O)NO)CC(C)C (configuration not stated) | > 30% | 0.0036 µM |  |  |  |  | 0.0064 µM | > 30% | 0.0041 µM | > 30% | 0.0082 µM | > 30% |  |  |  |  | 
7 | COC(=O)C1(O)CC(OC(=O)/C=C/c2ccc(O)c(O)c2)C(O)C(OC(=O)/C=C/c2ccc(O)c(O)c2)C1 (configuration not stated) [MACRATHOIN F] | > 30% | 3.88 µM | > 30% | > 30% | 10.4 µM | 11.6 µM | 7.62 µM | > 30% | 16.3 µM | > 30% | 1.2 µM | > 30% |  |  |  |  | 
8 | COC(=O)[C@@H](Cc1ccc(O)c(O)c1)OC(=O)/C=C/c1ccc(O)c2c1[C@H](C(=O)OC)[C@@H](c1ccc(O)c(O)c1)O2 [DIMETHYL LITHOSPERMATE] | > 30% | 11.6 µM | > 30% | > 30% | 8.15 µM | 0.99 µM | 18.5 µM | > 30% | 8.23 µM | > 30% | 0.67 µM | > 30% | Active | Active | inactive | Active | inactive
9 | O=c1cc(-c2ccc(O)c(O)c2)oc2cc(O)cc(O)c12 [LUTEOLIN] | > 30% | 3.61 µM | > 30% | > 30% | 16.2 µM | 5.62 µM | 10 µM | > 30% |  |  | 0.98 µM | > 30% |  |  |  |  | 
10 | O=c1c2cc(O)c(O)cc2oc2cc(O)cc(O)c12 |  |  |  |  |  |  |  |  | 11.4 µM | > 30% |  |  |  |  |  |  | 
11 | COC(=O)C1(O)CC(O)C(O)C(OC(=O)/C=C/c2ccc(O)c(O)c2)C1 (configuration not stated) | > 30% | 64.2 µM |  | > 30% | 58.8 µM |  |  |  |  |  |  |  |  |  |  |  | 
12 | COc1ccc(S(=O)(=O)N2CC(C)(C)CN(S(=O)(=O)c3ccc(OC)cc3)C2C(=O)NO)cc1 |  |  | > 30% | > 30% | 0.0286 µM | 0.0018 µM |  |  |  |  |  |  |  |  |  |  | 
13 | C[C@@H]1O[C@@H](O[C@@H]2[C@@H](O)[C@H](OCCc3ccc(O)c(O)c3)O[C@H](COC(=O)/C=C/c3ccc(O)c(O)c3)[C@H]2O)[C@H](O)[C@H](O)[C@H]1O [ISOACTEOSIDE] | > 30% | 8.96 µM | > 30% | > 30% | 91.4 µM | 14.3 µM | 11.1 µM | > 30% |  |  | 8.22 µM | > 30% |  |  |  |  | 
14 | O=C1c2c(O)cc(O)cc2O[C@H](c2cc(O)c(O)c(O)c2)[C@@H]1O | > 30% | 11.9 µM | > 30% | > 30% | 20.3 µM | 28.8 µM | 9.33 µM | > 30% |  |  | 1.74 µM | > 30% |  |  |  |  | 
15 | CCCCOC(=O)[C@H]1c2c(/C=C/C(=O)O[C@H](Cc3ccc(O)c(O)c3)C(=O)O)ccc(O)c2O[C@@H]1c1ccc(O)c(O)c1 | > 30% | 15.5 µM | > 30% | > 30% | 14.8 µM | 3.46 µM | 24.5 µM | > 30% | 3.25 µM | > 30% | 1.79 µM | > 30% |  |  |  |  | 
16 | COc1cc(C(O)C(CO)Oc2ccc(/C=C\CO)cc2OC)ccc1O (configuration not stated) |  |  | > 30% |  |  | 9.91 µM |  |  |  |  |  |  |  |  |  |  | 
17 | O=c1c(O)c(-c2ccc(O)c(O)c2)oc2cc(O)cc(O)c12 [QUERCETIN] | > 30% | 6.68 µM | > 30% | > 30% | 5.57 µM | 1.61 µM | 8.46 µM | > 30% |  |  | 10.2 µM | > 30% |  |  |  |  | 
18 | O=C1CCC(O)(CCOC(=O)/C=C/c2ccc(O)c(O)c2)CC1 |  |  | > 30% |  |  | 12.5 µM |  |  |  |  |  |  |  |  |  |  | 
19 | COc1cc(C[C@@H](CO)[C@H](CO)Cc2ccc(O)c(OC)c2)ccc1O [(+)-SECOISOLARICIRESINOL] |  |  |  |  |  |  |  |  | 50.1 µM | > 30% |  |  |  |  |  |  | 
20 | O=C1c2c(O)cc(O)cc2O[C@H](c2ccc(O)c(O)c2)[C@H]1O | > 30% |  | > 30% | > 30% |  |  |  | > 30% |  |  |  | > 30% |  |  |  |  | 
21 | COC(=O)[C@@H](Cc1ccc(O)c(O)c1)OC(=O)/C=C/c1ccc(O)c(O)c1 [METHYL ROSMARINATE] | > 30% | 3.58 µM | > 30% | > 30% | 28.3 µM | 0.61 µM | 29 µM | > 30% | 14.7 µM | > 30% | 2.75 µM | > 30% |  |  |  |  | 
